Measured values: ChEMBL document CHEMBL1148708, “4-amino-5-substituted-3(2H)-pyridazinones as orally active antinociceptive agents: synthesis and studies on the mechanism of action” (2007)

Legend:
Type in all cases: functional
Mus musculus [1] = test: Antinociceptive activity in Swiss albino mouse assessed as number of writhing in presence of yohimbine at 3 mg/kg, po after 30 mins relative to control
Summary of the method: (§1)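 Mouse abdominal constriction (writhing) test with a chemical pain stimulus. Test drugs given orally 30 min before the test. Yohimbine given at 3 mg kg^-1 ip as α2-adrenoceptor antagonist pretreatment. Writhes counted and compared with CMC vehicle controls. Values are the mean of at least two experiments.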

Mus musculus [2] = test: Antinociceptive activity in Swiss albino mouse assessed as reduction of number of writhing at 20 mg/kg, po after 30 mins relative to control
Summary of the method: (§2)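 Writhing counted in the mouse abdominal constriction test after a chemical noxious stimulus. Compounds given per os 30 min before testing. Controls received CMC vehicle. Activity expressed as reduction in number of writhes versus controls.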

Rattus norvegicus [3] = test: Increase in noradrenaline release in Sprague-Dawley rat cerebral cortex at 20 mg/kg, po after 30 mins by microdialysis technique
Summary of the method: (§3)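 Rat cerebral cortex microdialysis under chloral hydrate anesthesia (400 mg/kg) in a stereotaxic frame, using a vertical concentric probe perfused with solution containing MgCl₂ and 4 mM KCl. About 18 h after surgery, dialysate collected every 20 min and stored at -80 °C. Noradrenaline measured by HPLC with electrochemical detection. Release expressed against a baseline averaged from three samples taken just before drug dosing.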

Mus musculus [4] = test: Antinociceptive activity in Swiss Albino mouse assessed as number of writhing in presence of yohimbine at 20 mg/kg, po after 30 mins relative to control; summary of the method: as §1
Mus musculus [5] = test: Effect on Swiss albino mouse assessed as decrease in number of falls in 30 sec at 20 mg/kg, po after 45 mins by Rota-Rod test
Summary of the method: (§4)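 Rotarod test in mice: falls from the rotating rod counted over 30 s, before treatment and at 15, 30 and 45 min after oral dosing. CMC vehicle controls.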

Mus musculus [6] = test: Effect on Swiss albino mouse assessed as decrease in number of falls in 30 sec at 20 mg/kg, po after 30 mins by Rota-Rod test; summary of the method: as §4
Mus musculus [7] = test: Effect on Swiss albino mouse assessed as decrease in number of falls in 30 sec at 20 mg/kg, po after 15 mins by Rota-Rod test; summary of the method: as §4
Mus musculus [8] = test: Effect on Swiss albino mouse assessed as decrease in number of falls in 30 sec at 3 mg/kg, po after 45 mins by Rota-Rod test; summary of the method: as §4
Mus musculus [9] = test: Effect on Swiss albino mouse assessed as decrease in number of falls in 30 sec at 3 mg/kg, po after 15 mins by Rota-Rod test; summary of the method: as §4
Mus musculus [10] = test: Antinociceptive activity in Swiss albino mouse assessed as reduction of number of writhing at 3 mg/kg, po after 30 mins relative to control; summary of the method: as §2
Mus musculus [11] = test: Effect on Swiss albino mouse assessed as decrease in number of falls in 30 sec at 3 mg/kg, po after 30 mins by Rota-Rod test; summary of the method: as §4
Rattus norvegicus [12] = test: Increase in noradrenaline release in Sprague-Dawley rat cerebral cortex at 3 mg/kg, po after 30 mins by microdialysis technique; summary of the method: as §3
Mus musculus [13] = test: Effect on Swiss albino mouse assessed as decrease in number of falls in 30 sec at 10 mg/kg, po after 30 mins by Rota-Rod test; summary of the method: as §4
Mus musculus [14] = test: Effect on Swiss albino mouse assessed as decrease in number of falls in 30 sec at 10 mg/kg, po after 15 mins by Rota-Rod test; summary of the method: as §4
Mus musculus [15] = test: Antinociceptive activity in Swiss albino mouse assessed as reduction of number of writhing at 10 mg/kg, po after 30 mins relative to control; summary of the method: as §2
Mus musculus [16] = test: Antinociceptive activity in Swiss albino mouse assessed as number of writhing in presence of yohimbine at 10 mg/kg, po after 30 mins relative to control; summary of the method: as §1
Mus musculus [17] = test: Effect on Swiss albino mouse assessed as decrease in number of falls in 30 sec at 10 mg/kg, po after 45 mins by Rota-Rod test; summary of the method: as §4
Rattus norvegicus [18] = test: Increase in noradrenaline release in Sprague-Dawley rat cerebral cortex at 10 mg/kg, po after 30 mins by microdialysis technique; summary of the method: as §3
Mus musculus [19] = test: Effect on Swiss albino mouse assessed as decrease in number of falls in 30 sec at 30 mg/kg, po after 30 mins by Rota-Rod test; summary of the method: as §4
Mus musculus [20] = test: Effect on Swiss albino mouse assessed as decrease in number of falls in 30 sec at 30 mg/kg, po after 15 mins by Rota-Rod test; summary of the method: as §4
Rattus norvegicus [21] = test: Increase in noradrenaline release in Sprague-Dawley rat cerebral cortex at 30 mg/kg, po after 30 mins by microdialysis technique; summary of the method: as §3
Mus musculus [22] = test: Antinociceptive activity in Swiss albino mouse assessed as number of writhing in presence of yohimbine at 30 mg/kg, po after 30 mins relative to control; summary of the method: as §1
Mus musculus [23] = test: Effect on Swiss albino mouse assessed as decrease in number of falls in 30 sec at 30 mg/kg, po after 45 mins by Rota-Rod test; summary of the method: as §4
Mus musculus [24] = test: Antinociceptive activity in Swiss albino mouse assessed as reduction of number of writhing at 30 mg/kg, po after 30 mins relative to control; summary of the method: as §2
Mus musculus [25] = species on record: Mus musculus; test: Effect on Swiss albino mouse assessed as decrease in number of falls in 30 sec after 30 mins of treatment by Rota-Rod test; summary of the method: as §4
Mus musculus [26] = species on record: Mus musculus; test: Antinociceptive activity in Swiss albino mouse assessed as reduction of number of writhing after 30 mins relative to control; summary of the method: as §2
Mus musculus [27] = species on record: Mus musculus; test: Effect on Swiss albino mouse assessed as decrease in number of falls in 30 sec after 45 mins of treatment by Rota-Rod test; summary of the method: as §4
Mus musculus [28] = species on record: Mus musculus; test: Effect on Swiss albino mouse assessed as decrease in number of falls in 30 sec after 15 mins of treatment by Rota-Rod test; summary of the method: as §4
Rattus norvegicus [29] = species on record: Rattus norvegicus; test: Increase in noradrenaline release in Sprague-Dawley rat cerebral cortex after 30 mins by microdialysis technique; summary of the method: as §3

COC(=O)[C@@H]1[C@H]2C[C@H]3c4[nH]c5ccccc5c4CCN3C[C@@H]2CC[C@@H]1O [YOHIMBINE]
Activity (Mus musculus [1]): 31.7

CCN(CC)c1c(-c2ccn(C)n2)c(-c2ccccc2)nn(C)c1=O
Activity (Mus musculus [2]): 27.1

C=Cc1c(-c2ccc(F)cc2)nn(CCCC)c(=O)c1N
Activity (Mus musculus [2]): 33.6

C=Cc1c(C)nn(CCCC)c(=O)c1N
Activity (Mus musculus [2]): 36.7
Activity (Rattus norvegicus [3]): 95.9%

C=Cc1c(-c2ccc(F)cc2)nn(C)c(=O)c1N
Activity (Mus musculus [2]): 27.2

C=Cc1c(-c2cccs2)nn(C)c(=O)c1N
Activity (Mus musculus [2]): 30.2

C=Cc1c(-c2ccncc2)nn(C)c(=O)c1N
Activity (Mus musculus [4]): 34.1
Activity (Mus musculus [5]): 2.1
Activity (Mus musculus [6]): 2.8
Activity (Mus musculus [2]): 18.7
Activity (Mus musculus [7]): 3.5

Cn1ccc(-c2c(-c3ccccc3)nn(C)c(=O)c2N)n1
Activity (Mus musculus [8]): 2.3
Activity (Mus musculus [1]): 31.1
Activity (Mus musculus [9]): 4.2
Activity (Mus musculus [10]): 13.6
Activity (Mus musculus [11]): 3.1
Activity (Rattus norvegicus [12]): 190.1%

C=Cc1c(C)nn(C)c(=O)c1NC
Activity (Mus musculus [13]): 2.5
Activity (Mus musculus [14]): 3.7
Activity (Mus musculus [15]): 17.6
Activity (Mus musculus [16]): 32
Activity (Mus musculus [17]): 2

C=Cc1c(-c2ccc(Br)cc2)nn(C)c(=O)c1N
Activity (Mus musculus [2]): 35.7
Activity (Rattus norvegicus [3]): 107%

Cc1nnc(-c2c(-c3ccccc3)nn(C)c(=O)c2N)o1
Activity (Mus musculus [8]): 1.5
Activity (Mus musculus [1]): 34.2
Activity (Mus musculus [9]): 2.7
Activity (Mus musculus [10]): 19.5
Activity (Mus musculus [11]): 2.3

C=Cc1c(C)nn(C)c(=O)c1NCC
Activity (Mus musculus [13]): 3.2
Activity (Mus musculus [14]): 3.9
Activity (Mus musculus [15]): 16.8
Activity (Mus musculus [16]): 29
Activity (Mus musculus [17]): 2.5
Activity (Rattus norvegicus [18]): 176.2%

C=Cc1c(-c2ccccc2)nn(CCCC)c(=O)c1NC
Activity (Mus musculus [4]): 31.9
Activity (Mus musculus [5]): 2.5
Activity (Mus musculus [6]): 3.3
Activity (Mus musculus [2]): 21.6
Activity (Mus musculus [7]): 4

C=Cc1c(-c2cccs2)nn(CCCC)c(=O)c1N
Activity (Mus musculus [2]): 25.2

Cc1nn(C)c(=O)c(N)c1-c1ccn(C)n1
Activity (Mus musculus [19]): 2.6
Activity (Mus musculus [20]): 3.9
Activity (Rattus norvegicus [21]): 188.5%
Activity (Mus musculus [22]): 31.7
Activity (Mus musculus [23]): 1.8
Activity (Mus musculus [24]): 15.9

C=Cc1c(-c2ccccc2)nn(C)c(=O)c1NCC
Activity (Mus musculus [8]): 1.9
Activity (Mus musculus [1]): 28.1
Activity (Mus musculus [9]): 3.4
Activity (Mus musculus [10]): 17.4
Activity (Mus musculus [11]): 2.3

CCNc1c(-c2ccn(C)n2)c(-c2ccccc2)nn(C)c1=O
Activity (Mus musculus [4]): 29.6
Activity (Mus musculus [5]): 2.1
Activity (Mus musculus [6]): 1.8
Activity (Mus musculus [2]): 14.1
Activity (Mus musculus [7]): 2.6
Activity (Rattus norvegicus [3]): 173.7%

Cn1nc(-c2ccccc2)c(-c2cc[nH]n2)c(N)c1=O
Activity (Mus musculus [8]): 2.3
Activity (Mus musculus [1]): 26.5
Activity (Mus musculus [9]): 3.7
Activity (Mus musculus [10]): 15.9
Activity (Mus musculus [11]): 2.8
Activity (Rattus norvegicus [12]): 168.4%

C=Cc1c(C2CCCC2)nn(C)c(=O)c1N
Activity (Mus musculus [15]): 27.7

Cc1nc(-c2c(-c3ccccc3)nn(C)c(=O)c2N)cs1
Activity (Mus musculus [13]): 2.7
Activity (Mus musculus [14]): 3.8
Activity (Mus musculus [15]): 14.7
Activity (Mus musculus [16]): 33.6
Activity (Mus musculus [17]): 2
Activity (Rattus norvegicus [18]): 181.3%

CC(=O)[O-].O=CC(O)C(O)C(O)C(O)CO.[Na+] (stereo not given)
Activity (Mus musculus [25]): 3
Activity (Mus musculus [26]): 33.2
Activity (Mus musculus [27]): 2.2
Activity (Mus musculus [28]): 3.6
Activity (Rattus norvegicus [29]): 100%

C=Cc1c(-c2ccncc2)nn(CCCC)c(=O)c1N
Activity (Mus musculus [2]): 35.3
Activity (Rattus norvegicus [3]): 97.5%

C=Cc1c(C2CCCCC2)nn(C)c(=O)c1N
Activity (Mus musculus [13]): 3.4
Activity (Mus musculus [14]): 4.1
Activity (Mus musculus [15]): 14.4
Activity (Mus musculus [16]): 32.5
Activity (Mus musculus [17]): 2.9
Activity (Rattus norvegicus [18]): 182.1%
